Results on 2 molecules are retold here after ChEMBL document CHEMBL5385869, “Novel 4-aminoquinolines: Synthesis, inhibition of the Mycobacterium tuberculosis enoyl-acyl carrier protein reductase, antitubercular activity, SAR, and preclinical evaluation” (Eur J Med Chem, 2023).

In data set [1] the target is T1, Enoyl-[acyl-carrier-protein] reductase [NADH] (Mycobacterium tuberculosis, UniProt P9WGR1).
T1 sequence (P9WGR1 whole entry): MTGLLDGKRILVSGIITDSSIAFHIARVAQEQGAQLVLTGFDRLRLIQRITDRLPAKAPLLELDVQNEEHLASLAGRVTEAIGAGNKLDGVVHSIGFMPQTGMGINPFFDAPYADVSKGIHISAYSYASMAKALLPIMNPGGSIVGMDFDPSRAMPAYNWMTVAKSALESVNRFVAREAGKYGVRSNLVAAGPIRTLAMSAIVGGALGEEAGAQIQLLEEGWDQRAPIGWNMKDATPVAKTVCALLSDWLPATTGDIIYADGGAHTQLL
The experiment in a line: Inhibition of Mycobacterium tuberculosis InhA-catalysed chemical reaction in presence of NADH measured for 1 min by UV/Visible spectrophotometry. The gist of the method: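 Recombinant MtInhA reaction at 25 °C in 100 mM Pipes pH 7.0, started by adding 2.2 μM enzyme and followed for 1 min. Substrate is DD-CoA, made from 2-trans-dodecenoic acid and CoA.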

The subject of data set [2] is Mycobacterium tuberculosis. Put plainly: Antibacterial activity against pan-sensitive Mycobacterium tuberculosis H37Rv ATCC 27294 measured after 7 days by resazurin dye based assay. The class given is functional. To be noted: H37Rv ATCC 27294, 168 h, time 7 day. The gist of the method: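 Resazurin reduction microplate assay (REMA) in Middlebrook 7H9 broth with 10% ADC and 5% DMSO. Compounds come from 2 mg/mL DMSO stocks and are 2-fold serially diluted, top concentration 0.08–40 μg/mL depending on solubility. MIC is the lowest concentration preventing the blue-to-pink colour change. Three independent experiments; the reported value is the modal or the highest value.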

Data set [3] deals with Mycobacterium tuberculosis. Put plainly: Potency index, ratio of isoniazid MIC to test compound MIC for antibacterial activity against pan-sensitive Mycobacterium tuberculosis H37Rv ATCC 27294 measured after 7 days by resazurin dye based assay. The class given is functional. To be noted: time 7 day.
The target of data set [4] is T1, Enoyl-[acyl-carrier-protein] reductase [NADH]. Put plainly: Noncompetitive inhibition of Mycobacterium tuberculosis InhA using DD-CoA as substrate assessed as inhibition constant for enzyme-inhibitor binary complex in presence of varying concentrations of NADH by double reciprocal plot analysis.
The nature of data set [5]: Cytotoxicity against human HepG2 cells assessed as reduction in cell viability incubated for 72 hrs by MTT assay. The class given is toxicity, cell-based. The essentials: (§1)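 Cells grown in DMEM with 10% FBS. HepG2 seeded at 4 × 10³ and Vero at 2 × 10³ cells/well, 24 h before dosing. Compounds at 1, 5 and 20 μM in 1% DMSO for 72 h at 37 °C, 5% CO2. MTT readout: 5 mg/mL reagent for 4 h, absorbance at 595 nm. Neutral red readout: 25 μg/mL dye for 3 h, then acid-ethanol desorb. Viability is expressed relative to 1% DMSO controls.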
(Formazan colour is commonly taken as a measure of viable cells.)

Data set [6] is described as follows: Cytotoxicity against human HepG2 cells assessed as reduction in cell viability incubated for 72 hrs by neutral red uptake assay. The data set is classed as toxicity, cell-based. The essentials:
as §1

A short description of data set [7]: Selectivity index, ratio of CC50 for human HepG2 cells by MTT assay to MIC for pan-sensitive Mycobacterium tuberculosis H37Rv ATCC 27294. To be noted: read-out: Selectivity Index. The data set is classed as toxicity.
Data set [8] in a line: Selectivity index, ratio of CC50 for human HepG2 cells by neutral red uptake assay to MIC for pan-sensitive Mycobacterium tuberculosis H37Rv ATCC 27294. The data set is classed as toxicity. To be noted: read-out: Selectivity Index.
A short description of data set [9]: Selectivity index, ratio of CC50 for African green monkey Vero cells by neutral red uptake assay to MIC for pan-sensitive Mycobacterium tuberculosis H37Rv ATCC 27294. The data set is classed as toxicity, cell-based. To be noted: read-out: Selectivity Index.
The subject of a further data set is Staphylococcus aureus. Put plainly: Antibacterial activity against Staphylococcus aureus ATCC 25923 assessed as inhibition of bacterial growth at 20 uM by broth microdilution method. The class given is functional, organism-based. The essentials:
(§2)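 Broth microdilution in triplicate against a small bacterial panel, with compounds tested at 20 μM for growth inhibition.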
On the technique in general: In broth dilution the organism is exposed to a series of concentrations in liquid medium.

The next data set has as its system Escherichia coli. The experiment in a line: Antibacterial activity against Escherichia coli ATCC 25922 assessed as inhibition of bacterial growth at 20 uM by broth microdilution method. The class given is functional, organism-based. The gist of the method: as §2
In the next data set the test system is Acinetobacter baumannii. The experiment in a line: Antibacterial activity against multidrug-resistant Acinetobacter baumannii clinical isolates assessed as inhibition of bacterial growth at 20 uM by broth microdilution method. The class given is functional, organism-based. The essentials:
as §2

Data set [10] is described as follows: Chemical stability in PBS at pH 7.4 assessed as parent compound remaining at 1 to 10 uM measured after 24 hrs by HPLC-EM/MS analysis. The data set is classed as physicochemical. To be noted: dose 1-10 µM, read-out: Stability. The gist of the method: (§3)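 Compounds at 1–10 μM incubated 24 h at 37 °C in three media: pH 1.2 (0.1 M HCl), pH 7.4 (PBS) and pH 9.1 (0.1 M NH4HCO3). Remaining parent compound quantified afterward.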

The nature of data set [11]: Chemical stability in 0.1 M NH4HCO3 solution at pH 9.1 assessed as parent compound remaining at 1 to 10 uM measured after 24 hrs by HPLC-EM/MS analysis. The class given is physicochemical. To be noted: dose 1-10 µM, read-out: Stability. The essentials: as §3
Data set [12] can be described thus: Solubility of compound in 0.1 M HCl solution at pH 1.2 at 1 mg incubated for 4 hrs under shaking conditions by liquid chromotography. The class given is physicochemical. The essentials:
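1 mg of compound was added to 1 mL of PBS pH 7.4 or 0.1 M HCl, in triplicate. Suspensions were vortexed 1 min, shaken 4 h at 25 °C, then centrifuged 13000 rpm for 15 min at 25 °C. Supernatant was quantified by reverse-phase UHPLC (UV 260–280 nm) against a single-point calibration of compound in DMSO.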

Data set [13] in a line: Metabolic stability in rat liver microsomes assessed as intrinsic clearance at 2 uM measured upto 30 mins by HPLC/MS/MS analysis. To be noted: read-out: CLH. The class given is ADME, Microsome. The gist of the method:
(§4)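 Compounds at 2 μM incubated at 37 °C with 1 mg/mL rat liver microsomes containing NADPH. Parent compound consumption followed over time.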

Data set [14] in a line: Metabolic stability in rat liver microsomes assessed as half life at 2 uM measured upto 30 mins by HPLC/MS/MS analysis. The class given is ADME, Microsome. The gist of the method: as §4
(Microsomes from liver hold many membrane-bound enzymes, among them those of drug oxidation.)

Data set [15] can be described thus: Chemical stability in 0.1 M NH4HCO3 solution at pH 9.1 assessed as reduction in parent compound at 1 to 10 uM measured after 24 hrs by HPLC-EM/MS analysis. The class given is physicochemical. To be noted: dose 1-10 µM, read-out: Drug degradation. The gist of the method:
as §3

For data set [16], the target named is T1, Enoyl-[acyl-carrier-protein] reductase [NADH]. Put plainly: Binding affinity to Mycobacterium tuberculosis InhA assessed as dissociation constant at 250 uM at 25 degreeC in presence of NADH by fluorescence spectroscopy. The essentials:
(§5)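 Titration of pre-formed MtInhA:NADH complex (2 mL of 3 μM enzyme with 20 μM NADH), adding microliter aliquots of 250 μM ligand stock with dilution kept ≤1%. Intrinsic fluorescence read at 295 nm excitation, 310–500 nm emission. Temperatures 15, 20, 25 and 30 °C. KD is fitted to a hyperbolic isotherm. ΔH°, ΔS° and ΔG° come from van't Hoff analysis of KD across temperatures.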

Data set [17] addresses T2, Enoyl-[acyl-carrier-protein] reductase [NADH] (Mycobacterium tuberculosis) (UniProt P9WGR1).
T2 sequence (whole entry): T1 sequence (P9WGR1 whole entry)
The experiment in a line: Binding affinity to Mycobacterium tuberculosis InhA assessed as change in enthalpy at 250 uM in presence of NADH by fluorescence spectroscopy.

Data set [18] addresses T2, Enoyl-[acyl-carrier-protein] reductase [NADH] (Mycobacterium tuberculosis). Put plainly: Binding affinity to Mycobacterium tuberculosis InhA assessed as gibbs free energy change at 250 uM in presence of NADH by fluorescence spectroscopy. The gist of the method: as §5

In brackets after ≈: the same amount, converted by molar mass. Activity calls are given as the source filed them.

For the molecule `Cc1cc(Nc2ccc(N3CCCCC3)cc2)c2cc(Cl)ccc2n1`, the IC50 (in general, the concentration that gives 50% inhibition) in data set [1] amounted to 1100 nM. In data set [2], the MIC (in general, the lowest concentration found to suppress growth) was found to be 0.9 µM (≈ 0.317 µg/mL). In addition, in data set [3], the Ratio was ~2.6. Moreover, the Ki (usually the equilibrium dissociation constant of an inhibitor or competing ligand from its target) in [4] stood at 430 nM. Besides, the CC50 (commonly the concentration giving 50% cytotoxicity) at 72 h in data set [5] was > 20 µM; in data set [6], 16.4 µM. Besides, the selectivity ratio in data set [7] was > 22.2; in [8], 18.2; in data set [9], 13. For the same molecule, the result in the data set on Staphylococcus aureus, in the data set with Escherichia coli and with Acinetobacter baumannii was inactive. Further, the remaining at 24 h, up to 10 µM in data set [10] was 100%; in data set [11] it was 24.7%. Also, the solubility (thermodynamic) (in general, solubility found after equilibrating the solid with the medium) at 4 h in [12] was > 2800 µM. In data set [13], the CLint scaled at 2 µM came out at 60.5 mL/min/kg. The half-life (in general, the time needed for the level to fall by half in the phase considered) at 2 µM in data set [14] came out at 5.9 min. Further, in data set [15], the degraded at 24 h, up to 10 µM is > 75%. Moreover, the Kd (as a rule, the free concentration of one partner at which half of the binding sites on the other are occupied at equilibrium, for simple one-to-one binding) in data set [16] was determined as 900 nM. Moreover, in data set [17], the deltaH was -23.2 kcal/mol. Further, the deltaG in data set [18] is -8.3 kcal/mol.
Turning to `Cc1cc(Nc2ccc(N3CCCCC3)cc2)c2cc(Br)ccc2n1`, in data set [1], the IC50 came to 230 nM. In data set [2], this molecule showed an MIC of 0.4 µM (≈ 0.159 µg/mL). Besides, in data set [3], the Ratio was ~5.8. Also, in data set [4], the Ki is 140 nM. The CC50 at 72 h in [5] was > 20 µM; in data set [6] it was 18.3 µM. Moreover, the selectivity ratio in [7] was > 50; in [8], 45.7; in [9], 30.5. Moreover, the result in the data set with Staphylococcus aureus, in the data set with Escherichia coli and with Acinetobacter baumannii was inactive. The remaining at 24 h, up to 10 µM in data set [10] worked out at 100%; in [11], 47%. Besides, the thermodynamic solubility at 4 h in data set [12] is > 2500 µM. The CLint scaled at 2 µM in data set [13] stood at 36.2 mL/min/kg. Further, the half-life at 2 µM in data set [14] came to 22 min. Moreover, the degraded at 24 h, up to 10 µM in data set [15] is ~50%. Moreover, the Kd in [16] was determined as 810 nM. For the same molecule, in data set [17], the deltaH was -18.3 kcal/mol. In data set [18], the deltaG was -8.3 kcal/mol.
